Consider 24 molecules from ChEMBL document CHEMBL1268999, “Triazolyl tryptoline derivatives as β-secretase inhibitors” (Bioorg Med Chem Lett, 2010).

Usually inhibition stands for how much of the control response was suppressed. The low end stands for little suppression, the high end for strong suppression. The term IC50 denotes the midpoint of a concentration-inhibition curve.

Each structure is given as a SMILES string.

The target of data set [1] is T1, Beta-secretase 1 (Homo sapiens, UniProt P56817). The experiment in a line: Inhibition of human BACE1 at 5 uM. The essentials:
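Recombinant human BACE1 enzymatic assay with a FRET substrate (fluorescence resonance energy transfer read-out). Candidates were crude Cu(I)-catalysed azide–alkyne products made in microtiter plates with more than 80% conversion by LC–MS. They were diluted in 50 mM sodium acetate (pH 4.5) to 25 mM stocks, based on azide input.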

The nature of data set [2]: Solubility of the compound. Type of data set: physicochemical. The essentials:
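Aqueous solubility reported as a categorical level on a 0–3 scale, where 0 = extremely low and 3 = good.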

Data set [3] is described as follows: Protein binding in plasma. As to conditions: read-out: PPB; call rule not given here. The format is ADME, cell-free. An outline of the steps: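 Plasma protein binding reported as a categorical level: 1 = binding >90%; 2 = binding >95%.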
The target of data set [4] is Cytochrome P450 2D6 (Homo sapiens, UniProt P10635). The experiment in a line: Inhibition of CYP2D6. Type of data set: ADME. An outline of the steps: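 CYP2D6 inhibition reported as a categorical score, where 0 = non-inhibitor.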
Chain of Cytochrome P450 2D6 (P10635 whole entry): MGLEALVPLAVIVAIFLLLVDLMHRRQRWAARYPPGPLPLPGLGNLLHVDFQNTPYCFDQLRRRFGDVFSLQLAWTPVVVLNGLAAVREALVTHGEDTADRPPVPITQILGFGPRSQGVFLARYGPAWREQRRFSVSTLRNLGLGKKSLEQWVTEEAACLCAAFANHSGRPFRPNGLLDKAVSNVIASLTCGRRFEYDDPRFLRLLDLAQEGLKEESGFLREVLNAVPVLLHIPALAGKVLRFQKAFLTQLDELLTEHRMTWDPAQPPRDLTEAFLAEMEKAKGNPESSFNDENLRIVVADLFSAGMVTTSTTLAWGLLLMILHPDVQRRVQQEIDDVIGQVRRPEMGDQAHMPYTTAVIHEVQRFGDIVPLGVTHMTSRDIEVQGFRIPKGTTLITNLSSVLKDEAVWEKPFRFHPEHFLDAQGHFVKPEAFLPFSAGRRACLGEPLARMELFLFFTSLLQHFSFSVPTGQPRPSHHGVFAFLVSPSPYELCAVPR
Data set [5] deals with Hepatocyte. Briefly: Toxicity in hepatocytes. The format is cell-based.
The test system of data set [6] is Rattus norvegicus. The experiment in a line: Toxicity in po dosed rat. The format is organism-based. Conditions: in vivo.
Data set [7] deals with T1, Beta-secretase 1. The experiment in a line: Inhibition of human recombinant BACE1 by FRET assay. The essentials: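 Recombinant human BACE1 assayed by fluorescence resonance energy transfer (FRET) cleavage of a FRET substrate. They were diluted in 50 mM sodium acetate (pH 4.5) to 25 mM stocks, based on azide input. A purified resynthesised compound was also tested.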

For data set [8], the target named is Cathepsin D (Homo sapiens, UniProt P07339). Briefly: Inhibition of human recombinant Cathepsin D by FRET assay.
Chain of Cathepsin D (P07339 65-162 limits assumed): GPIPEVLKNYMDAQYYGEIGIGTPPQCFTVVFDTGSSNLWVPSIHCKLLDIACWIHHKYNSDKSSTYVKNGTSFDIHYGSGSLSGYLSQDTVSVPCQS
Chain of Cathepsin D (P07339 169-412 limits assumed): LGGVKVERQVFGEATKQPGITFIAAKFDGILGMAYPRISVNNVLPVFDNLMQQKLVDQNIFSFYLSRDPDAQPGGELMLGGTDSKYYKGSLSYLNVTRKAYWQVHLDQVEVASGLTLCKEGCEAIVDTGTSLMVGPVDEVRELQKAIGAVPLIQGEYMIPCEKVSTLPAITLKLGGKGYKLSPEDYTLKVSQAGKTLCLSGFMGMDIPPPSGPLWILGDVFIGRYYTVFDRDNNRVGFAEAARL

T1 sequence (P56817 whole entry): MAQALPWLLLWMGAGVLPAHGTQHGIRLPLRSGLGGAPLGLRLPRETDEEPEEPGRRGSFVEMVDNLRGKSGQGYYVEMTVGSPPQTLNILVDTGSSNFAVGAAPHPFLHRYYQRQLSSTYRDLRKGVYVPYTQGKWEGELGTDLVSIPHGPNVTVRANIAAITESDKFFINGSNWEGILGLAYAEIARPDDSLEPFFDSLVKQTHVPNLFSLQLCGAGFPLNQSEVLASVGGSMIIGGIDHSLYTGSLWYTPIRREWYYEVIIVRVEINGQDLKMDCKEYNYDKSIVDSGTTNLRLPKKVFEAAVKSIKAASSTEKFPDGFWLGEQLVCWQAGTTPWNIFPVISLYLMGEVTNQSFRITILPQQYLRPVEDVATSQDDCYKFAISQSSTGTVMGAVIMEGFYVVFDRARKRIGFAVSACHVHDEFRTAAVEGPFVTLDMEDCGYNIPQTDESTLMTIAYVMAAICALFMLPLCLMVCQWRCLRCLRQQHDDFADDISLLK

In turn, `CC(=O)c1ccc(-c2cn(C[C@@H]3Cc4c([nH]c5ccccc45)CN3)nn2)cc1` came in with an inhibition in data set [1] below 50%.
Same read-out and setting: the figure for `Nc1cccc(-c2cn(C[C@@H]3Cc4c([nH]c5ccccc45)CN3)nn2)c1` is below 50%; for `OC1(c2cn(C[C@@H]3Cc4c([nH]c5ccccc45)CN3)nn2)c2ccccc2-c2ccccc21` it is below 50%.
As for `N#CCCc1cn(C[C@@H]2Cc3c([nH]c4ccccc34)CN2)nn1`, the inhibition in data set [1] is below 50%.
On the same count and under the same terms, the figure for `c1ccc2c(-c3cn(C[C@@H]4Cc5c([nH]c6ccccc56)CN4)nn3)cccc2c1` is below 50%; for `c1ccc2c3c([nH]c2c1)CN[C@H](Cn1cc(COC2CCCCO2)nn1)C3` (some centres undefined) it is below 50%.
For the molecule `CC[C@H]1CN2CCc3c([nH]c4ccccc34)[C@H]2C[C@@H]1C[C@@H]1NCCc2c1[nH]c1ccccc21`, in data set [2], the solubility result is recorded as “Insoluble”. The fraction unbound in data set [3] is below 0.05. Also, the “inhibition (INH)” value in data set [4] is recorded as “Not Active”. Also, the Activity entry in data set [5] is reported as “Toxic”. In addition, the LD50 in data set [6] was determined as 235.5 µg/g.
With `COc1ccc2cc(-c3cn(C[C@@H]4Cc5c([nH]c6ccccc56)CN4)nn3)ccc2c1`, the results for the IC50 in data set [7] and in data set [8] were 1490 nM and above 100000 nM, respectively. This molecule also gave an inhibition in data set [1] above 50%.
In the case of `Cc1nnc(SCc2cn(C[C@@H]3Cc4c([nH]c5ccccc45)CN3)nn2)s1`, in data set [1], the inhibition is below 50%.
The molecule `CCCC(O)c1cn(C[C@@H]2Cc3c([nH]c4ccccc34)CN2)nn1` (some centres undefined) had an inhibition in data set [1] below 50%.
Still for that read-out and setting: the figure for `Cc1ccc(-c2cn(C[C@@H]3Cc4c([nH]c5ccccc45)CN3)nn2)cc1` is below 50%.
Molecule `OC/C=C/c1cn(C[C@@H]2Cc3c([nH]c4ccccc34)CN2)nn1` yielded an inhibition in data set [1] below 50%.
Still for that read-out and setting: the figure for `c1ccc2c3c([nH]c2c1)CN[C@H](Cn1cc(-c2ccsc2)nn1)C3` is below 50%; for `Fc1cc(F)cc(-c2cn(C[C@@H]3Cc4c([nH]c5ccccc45)CN3)nn2)c1` it is below 50%.
Still for that read-out and setting: next, `c1ccc2c3c([nH]c2c1)CN[C@H](Cn1cc(COC[C@H]2CO2)nn1)C3`: below 50%; `CC(O)c1cn(C[C@@H]2Cc3c([nH]c4ccccc34)CN2)nn1` (some centres undefined): below 50%.
For `c1ccc2c3c([nH]c2c1)CNCC3` [TRYPTOLINE], in data set [2], the solubility result is listed as “Soluble”. Further, the fraction unbound in data set [3] is below 0.1. The “inhibition (INH)” value in data set [4] was “Not Active”. Also, the Activity entry in data set [5] was “Non-toxic”. In addition, in data set [6], the LD50 came to 701500 µg/g.
`CCOC(OCC)c1cn(C[C@@H]2Cc3c([nH]c4ccccc34)CN2)nn1`: the inhibition in data set [1] was below 50%.
The same measure, in the same setting: the figure for `CC(=O)CC(=O)NCc1cn(C[C@@H]2Cc3c([nH]c4ccccc34)CN2)nn1` is below 50%; for `OC1(c2cn(C[C@@H]3Cc4c([nH]c5ccccc45)CN3)nn2)CCCC1` it is below 50%; for `c1ccc2c3c([nH]c2c1)CN[C@H](Cn1cc(Cn2ccnc2)nn1)C3` it is below 50%.
In data set [1], `c1ccc(-c2ccc(-c3cn(C[C@@H]4Cc5c([nH]c6ccccc56)CN4)nn3)cc2)cc1` displayed an inhibition below 50%.
The same measure, in the same setting: next, `OC(c1ccccc1)c1cn(C[C@@H]2Cc3c([nH]c4ccccc34)CN2)nn1` (some centres undefined): below 50%; `c1ccc(SCc2cn(C[C@@H]3Cc4c([nH]c5ccccc45)CN3)nn2)cc1`: below 50%.
